The nature of test [1]: inhibitors of TNFa-induced NFkB p65 translocation, primary screen, imaging, HUVEC, MLSMR starter and 10KST1 sets (AID 438).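 For inhibition: signal is the nuclear over cytoplasmic p65 intensity ratio per well.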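 Note: compound added about 3h40 before a 20 min TNFalpha stimulation.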 Particulars: HUVEC TNFa-induced p65 nuclear translocation; cell count: measured here: nuclei count (cytotoxicity indicator), at 2.08 µM; inhibition: at 2 µM, stronger effect = higher value, 0% TNFa-plus-vehicle, 100% no-TNFa wells.
A short description of test [2]: inhibitors of E-selectin induction by TNFa, primary screen, imaging, HUVEC, immunofluorescence, MLSMR starter and 10KST1 sets (AID 487;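 active = visually confirmed hit in the image check and inhibition above 20%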;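 for inhibition: signal is fraction of cell area covered by stained E-selectin grains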;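 for nuclei count: 100% = median nuclei count of all wells on the same plate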). Particulars: HUVEC TNFalpha-induced E-selectin immunofluorescence imaging, at 2 µM; inhibition: stronger effect = higher value; nuclei count: measured here: cell number, toxicity.
The nature of test [3]: DUSP6 inhibitors restoring Erk phosphorylation by chemical complementation, primary imaging in DUSP6-transfected HeLa (AID 609;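 active = compounds giving at least 50% inhibition in the cell-based MKP-3 phosphatase rescue imaging test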;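 for inhibition: phospho-Erk level distribution per well compared with pooled transfected vehicle control wells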). Particulars: HeLa MKP-3 transfected, phospho-Erk imaging KS statistic, at 10 µM, cells stimulated with TPA for 15 min.
For test [4], the target named is Dual specificity protein phosphatase 6 (Homo sapiens) (UniProt Q16828). The test is described as above. Conditions: HeLa MKP-3 transfected, phospho-Erk imaging KS statistic; at 10 µM; stronger effect = higher value; cells stimulated with TPA for 15 min.
Sequence of Dual specificity protein phosphatase 6 (Homo sapiens) (Q16828 whole entry, looked up): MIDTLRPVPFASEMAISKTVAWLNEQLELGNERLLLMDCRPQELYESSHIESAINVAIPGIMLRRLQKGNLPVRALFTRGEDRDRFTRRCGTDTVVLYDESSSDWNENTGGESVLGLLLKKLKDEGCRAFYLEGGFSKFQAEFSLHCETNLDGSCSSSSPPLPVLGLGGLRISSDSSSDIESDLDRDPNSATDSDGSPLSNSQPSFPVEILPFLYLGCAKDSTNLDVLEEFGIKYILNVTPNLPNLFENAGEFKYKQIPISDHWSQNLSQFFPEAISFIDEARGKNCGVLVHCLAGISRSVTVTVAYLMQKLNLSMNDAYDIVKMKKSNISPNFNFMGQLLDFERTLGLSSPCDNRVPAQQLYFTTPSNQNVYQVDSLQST
The target of test [5] is Voltage-gated potassium channel subunit beta-2 (Rattus norvegicus) (UniProt P62483). Description: KvBeta enzyme negative modulators, primary screen, biochemical, NADPH fluorescence (AID 622;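 active = fluorescence slope higher than the sample average by over 3 SD, cut at about -0.22 in these data, passing the limit was not always enough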;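 note: slope of raw intensity against log time taken from 70 to 1610 s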). Particulars: recombinant KvBeta, 4-cyanobenzaldehyde reduction, at 10 µM, stronger effect = higher value.
Sequence of Voltage-gated potassium channel subunit beta-2 (Rattus norvegicus) (P62483 whole entry, looked up): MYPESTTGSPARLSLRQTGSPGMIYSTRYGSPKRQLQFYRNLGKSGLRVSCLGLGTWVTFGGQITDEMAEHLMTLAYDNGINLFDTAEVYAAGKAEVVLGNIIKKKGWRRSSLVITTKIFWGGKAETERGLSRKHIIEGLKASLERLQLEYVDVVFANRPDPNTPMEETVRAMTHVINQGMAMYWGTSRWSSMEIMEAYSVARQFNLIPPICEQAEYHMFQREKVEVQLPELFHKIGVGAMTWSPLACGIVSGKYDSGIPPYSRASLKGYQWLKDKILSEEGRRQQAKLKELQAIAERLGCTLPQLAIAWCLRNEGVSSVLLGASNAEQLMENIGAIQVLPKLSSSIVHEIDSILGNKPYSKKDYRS
For test [6] the target is unchanged. Put plainly: KvBeta positive modulators, primary screen, biochemical, NADPH fluorescence (AID 623;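 active = NADPH fluorescence slope more negative than the mean of all samples by about 3 SD, 99.7% confidence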;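 note: fluorescence intensity change per second fitted from 20 to 320 s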). Particulars: Recombinant KvBeta, NADPH fluorescence decrease slope, 10 min; at 10 µM; stronger effect = lower value.
Test [7] has as its target Muscarinic acetylcholine receptor M4 (Homo sapiens) (UniProt P08173). Description: compounds altering M4/GIRK thallium flux, either direction, primary screen, M4 allosteric agonist project, cell-based, HEK293 M4/GIRK, BTC-AM (AID 625;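 active = fluorescence slope after compound addition differing from the mean of all tested samples at 99.7% confidence, mostly higher but some lower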;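 note: thallium influx through GIRK channels coupled to M4 in HEK293 cells with BTC-AM dye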). Conditions: at 10 µM, actives lie on both sides. In short, it runs like this:
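Material: HEK293 cells with M4 receptor and GIRK channels; Times: cells overnight at 37 °C, BTC-AM loading 1 h, reads 2 min total; Technique: kinetic BTC-AM fluorescence sampled at 1 Hz, 10 s pre-addition baseline; Read-out basis: slope over 15–24 s of trace normalized to starting intensity; Controls: carbachol positive, DMSO negative.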

A short description of test [8]: inhibitors of larval lipid processing in zebrafish, primary screen, whole organism, PED6 fluorescence, gall bladder and intestine (AID 686;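 active = a full or partial loss of lipid-probe fluorescence in the fish gall bladder, intestine or both, judged by eye; inactive = no fluorescence loss, or compound toxic to the fish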;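 note: larvae 5 to 7 days old with five fish per well; signal comes from phospholipase A2 cleavage of quenched PED6 carried via bile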). Conditions: Zebrafish larvae PED6 lipid processing, fluorescence scoring; screened at 20 µM (by protocol). In short, it runs like this: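 Incubation: overnight exposure of larvae to compound plus PED6 / Test system: live zebrafish larvae aged 5-7 days, whole organism / Amount: 5 larvae per well / Read-out basis: visual per-well fluorescence inhibition score / Signal: visual fluorescence microscopy scoring of gall bladder, gut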

Test [9] in a line: inhibitors of Chlamydomonas gravitaxis, primary screen, whole organism, Chlamydomonas reinhardtii, WT vs cilia-less mutant, absorbance, 96-well (AID 463189;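 active = inhibition at or above 50% relative to wild type and mutant plate controls; inactive = inhibition below 50%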;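 note: 0% = wild type cc124 cells in DMSO and 100% = ciliumless bld1 mutant cells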). Conditions: OD600 absorbance, 2 days, at 10 µM, stronger effect = higher value.
[10] abbreviates: measured here: cell density z-score.
The mark [11] stands for this setting: measured here: nuclear c-Myc green intensity z-score.
Where [12] appears, read: measured here: nuclear pErk red intensity z-score, stronger effect = higher value.

Active and inactive are the calls of the source.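 Rule for the calls, unless noted: active = inhibition above 20% together with a positive visual image hit; inconclusive = visual image hit but inhibition not above 20%; inactive = no visual image hit.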

Consider 10 compounds from PubChem BioAssay.

Sequence of Muscarinic acetylcholine receptor M4 (Homo sapiens) (P08173 whole entry, looked up): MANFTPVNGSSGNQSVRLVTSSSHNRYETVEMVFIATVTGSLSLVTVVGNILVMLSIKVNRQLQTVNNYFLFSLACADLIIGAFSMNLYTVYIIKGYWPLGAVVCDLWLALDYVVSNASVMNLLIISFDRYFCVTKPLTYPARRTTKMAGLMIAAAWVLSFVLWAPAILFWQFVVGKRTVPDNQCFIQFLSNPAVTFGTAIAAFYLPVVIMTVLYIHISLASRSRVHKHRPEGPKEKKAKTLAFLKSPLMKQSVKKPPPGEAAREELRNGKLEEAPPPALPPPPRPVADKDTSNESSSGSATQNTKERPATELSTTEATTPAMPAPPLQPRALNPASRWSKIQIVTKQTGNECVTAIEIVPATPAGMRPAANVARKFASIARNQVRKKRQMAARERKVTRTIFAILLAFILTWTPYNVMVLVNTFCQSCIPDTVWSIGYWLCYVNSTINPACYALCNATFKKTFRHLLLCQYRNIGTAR

Take `O=c1[nH]c2sc3c(c2c(=O)n1Cc1ccccc1)CCC3`: the cell count in test [1] turned out to be 602. In addition, the inhibition (as a rule, the drop in the measured response relative to a control, in per cent) in [1] is -2.5% (inactive); in [2], -99.8% (inactive); in test [4] it was 9.07% (inactive); in test [9], -9.09% (inactive). For the same compound, in [2], the nuclei count stood at 146%. Further, the z-score is 0.896 in test [3] (setting [10]), 0.335 in [3] (setting [11]) and -0.051 in test [3] (setting [12]). Further, the fluorescence slope was -0.453 (inactive) in test [5] and 0.00552 (inactive) in test [7]. For the same compound, the NADPH fluorescence slope in [6] was -0.000103 (inactive). Further, the outcome in test [8] was inactive.

For `CCC(CC)c1nc2cc(OC)c(OC)cc2c(=O)o1`, in [1], the cell count amounted to 581. Further, the inhibition is 0.1% (inactive) in test [1], -54% (inactive) in test [2], -4.59% (inactive) in test [4] and 0.563% (inactive) in [9]. Besides, the nuclei count in test [2] was 126%. The figures for the z-score in [3] (setting [10]), in test [3] (setting [11]) and in [3] (setting [12]) were -1.01, -1.15 and 0.697, respectively. Further, the results for the fluorescence slope in [5] and in test [7] were -0.451 (inactive) and 0.00503 (inactive), respectively. For the same compound, the NADPH fluorescence slope in [6] is -0.000112 (inactive). The result in test [8] was inactive.

For `Cc1cc2c(C)nc(Cc3ccccc3)nc2o1`, in test [1], the cell count stood at 561. The inhibition is -5.5% (inactive) in test [1], -85.6% (inactive) in test [2], 11.9% (inactive) in [4] and 16.9% (inactive) in test [9]. In addition, the nuclei count in test [2] is 149%. Further, the z-score in test [3] (setting [10]) is -0.156; in test [3] (setting [11]) it was 0.673; in test [3] (setting [12]), 0.277. The fluorescence slope in test [5] was -0.438 (inactive); in [7] it was 0.00471 (inactive). Moreover, the NADPH fluorescence slope in [6] is -7.2e-05 (inactive). Further, in [8], the result was inactive.

Turning to `COCCNC(=O)C(C#N)c1nc2ccccc2nc1N1CCN(Cc2ccc3c(c2)OCO3)CC1` (stereo not given), in [1], the cell count was determined as 737. The inhibition in [1] is -8.1% (inactive); in test [2], 11.8% (inactive); in [4], -2.09% (inactive); in test [9], 4.28% (inactive). The same compound returned a nuclei count in test [2] of 172%. For the same compound, the z-score in test [3] (setting [10]) is -1.49; in test [3] (setting [11]), 1.08; in test [3] (setting [12]), 1.16. The fluorescence slope was -0.474 (inactive) in [5] and 0.00436 (inactive) in test [7]. In [6], the NADPH fluorescence slope is -0.000128 (inactive). Also, in test [8], the call was inactive.

As for `O=C(Oc1oc(-c2ccco2)nc1C=Nc1ccccc1)c1ccco1`, the cell count in test [1] amounted to 504. For the same compound, the inhibition in [1] is 15% (inactive); in test [2], -2% (inactive); in test [4], 22.1% (inactive); in test [9], 38.4% (inactive). This compound also yielded a nuclei count in [2] of 108%. The z-score in test [3] (setting [10]) was -2.44; in [3] (setting [11]), 1.67; in test [3] (setting [12]) it was -0.418. Moreover, the results for the fluorescence slope in test [5] and in [7] were -0.504 (inactive) and 0.0053 (inactive), respectively. Also, in test [6], the NADPH fluorescence slope was -3.8e-05 (inactive). For the same compound, the compound was called inactive in test [8].

As to `COc1cc(C2C(C(C)=O)=C(O)C(=O)N2c2ccc(Br)cn2)ccc1O` (stereo not given), the cell count in [1] came to 406. In addition, the inhibition in [1] was -8.5% (inactive); in test [2], -148% (inactive); in test [4], -2.59% (inactive); in test [9], 23.7% (inactive). The same compound came in with a nuclei count in test [2] of 180%. The z-score in test [3] (setting [10]) was -0.216; in [3] (setting [11]), -0.848; in test [3] (setting [12]), 0.128. Besides, the fluorescence slope was -0.446 (inactive) in [5] and 0.00394 (inactive) in test [7]. The NADPH fluorescence slope in test [6] was -0.000114 (inactive). For the same compound, the outcome in test [8] was inactive.

For `Cn1c(Cn2cnc(Cl)c2Cl)nc2ccccc21`, the cell count in test [1] is 583. The inhibition in test [1] was 0.2% (inactive); in [2] it was -75.8% (inactive); in test [4] it was 12.8% (inactive); in [9], 21.9% (inactive). In addition, the nuclei count in test [2] was found to be 138%. For the same compound, the values for the z-score in [3] (setting [10]), in test [3] (setting [11]) and in [3] (setting [12]) were 0.873, 1.34 and 0.561, respectively. Moreover, the fluorescence slope in test [5] is -0.454 (inactive); in test [7] it was 0.00447 (inactive). Further, the NADPH fluorescence slope in [6] was -8.5e-05 (inactive). Also, in test [8], the result was inactive.

Regarding `CC1(C)Cc2c(c(N3CCOCC3)nc3sc4c(=O)[nH]cnc4c23)CS1`, the cell count in test [1] turned out to be 493. Moreover, the inhibition in test [1] was -5.7% (inactive); in test [2], 10.3% (inactive); in test [4], 7.93% (inactive); in [9], 28.7% (inactive). Moreover, the nuclei count in [2] turned out to be 100%. Moreover, the z-score was -0.312 in [3] (setting [10]), 0.705 in test [3] (setting [11]) and 1.1 in [3] (setting [12]). The fluorescence slope in [5] is -0.44 (inactive); in test [7] it was 0.00568 (inactive). Besides, in test [6], the NADPH fluorescence slope was -1.9e-05 (inactive). In addition, the compound was classed as inactive in test [8].

In the case of `O=S(=O)(c1ccccc1)N(CC(O)CN1CCCCC1)c1ccccc1` (stereo not given), the cell count in test [1] worked out at 596. Also, the inhibition in test [1] is -4.6% (inactive); in test [2], 36.6% (inactive); in [4] it was 5.42% (inactive); in test [9], 26.5% (inactive). The nuclei count in test [2] was 84.8%. Besides, the z-score was -0.887 in [3] (setting [10]), 0.0372 in [3] (setting [11]) and 0.232 in test [3] (setting [12]). In addition, the fluorescence slope in [5] is -0.342 (inactive); in [7], 0.00483 (inactive). For the same compound, the NADPH fluorescence slope in test [6] is -2.3e-05 (inactive). Moreover, in [8], the call was inactive.

Consider `C=CCn1c(C2CC(=O)N(c3ccc(C)cc3)C2)nc2ccccc21` (stereo not given), for which, in test [1], the cell count turned out to be 591. Also, the inhibition in [1] is -13.7% (inactive); in test [2], 47.4% (inactive); in test [4], -2.29% (inactive); in test [9] it was 2% (inactive). Further, the nuclei count in test [2] turned out to be 177%. Also, the z-score in test [3] (setting [10]) was -1.26; in test [3] (setting [11]) it was -0.0771; in test [3] (setting [12]) it was 0.981. For the same compound, the results for the fluorescence slope in test [5] and in [7] were -0.467 (inactive) and 0.00532 (inactive), respectively. In addition, the NADPH fluorescence slope in test [6] is -0.00019 (inactive). In addition, the compound was called inactive in test [8].
